Test results from ChEMBL document CHEMBL2163259, “ADME-guided design and synthesis of aryloxanyl pyrazolone derivatives to block mutant superoxide dismutase 1 (SOD1) cytotoxicity and protein aggregation: potential application for the treatment of amyotrophic lateral sclerosis” (J Med Chem, 2012).
Calls of active or inactive are those of the source. The calls are words filed in the database; no cut-off is given here.

Assays:
[1] = tested on: Superoxide dismutase [Cu-Zn] (Homo sapiens), P00441 [G94A]; test: Inhibition of SOD1 G93A mutant aggregation-induced cytotoxicity in rat PC12 cells assessed as cell viability incubated for 24 hrs and measured 72 hrs post compound dose by cytotoxicity protection assay; format: cell-based; details: PC-12
How it was run: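 PC12 cells expressing G93A SOD1-YFP fusion seeded 15000 cells/well, grown 24 h before dosing. 12-point dose response, top 32 μM, twofold dilutions. After 24 h, MG132 added (100 nM final). Viability measured 48 h later with Calcein-AM (1 μM final, 20 min, room temperature) fluorescence. EC50 derived from dose-response.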

[2] = Half life in mouse microsomes at 5 uM incubated for 1 hr at 37 degC in presence of NADPH; format: ADME, Microsome; details: 1 h, 5 µM
Caco-2 = test: Apparent permeability from basolateral to apical side in human Caco2 cells; format: ADME, cell-based
[3] = Plasma concentration in B6SJL mouse at 300 mg/kg after 6 hrs by mass spectrometry; format: ADME, organism-based; design: dose 300 mg/kg
How it was run: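 Single 300 mg/kg bolus i.p. injection in B6SJL mice; blood and brain collected at 0, 1, 3, 6, 12 and 24 h, flash frozen in liquid nitrogen and stored at -80 °C. Samples analysed by mass spectrometry with ESI ionization in MRM mode.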

[4] = AUClast in Sprague-Dawley rat at 1 mg/kg, po; format: ADME, organism-based; design: dose 1 mg/kg, route oral, time 0 - last; details: plasma
How it was run: (§1)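 Sprague-Dawley rats given a single 1 mg/kg bolus, intravenous or oral. Plasma PK parameters (AUC, dose-normalised AUC, half-life, clearance, Vss, Cmax, Tmax, oral bioavailability) derived from plasma levels.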

Rattus norvegicus [5] = test: Dose normalised AUC in Sprague-Dawley rat at 1 mg/kg, iv; format: ADME, organism-based; design: dose 1 mg/kg, route intravenous; details: in vivo; how it was run: as §1
Rattus norvegicus [6] = test: Dose normalised AUC in Sprague-Dawley rat at 1 mg/kg, po; format: ADME, organism-based; design: dose 1 mg/kg, route oral; details: in vivo; how it was run: as §1
[7] = Half life in Sprague-Dawley rat at 1 mg/kg, po; format: ADME, organism-based; design: dose 1 mg/kg, route oral; details: in vivo; how it was run: as §1
[8] = Volume of distribution at steady state in Sprague-Dawley rat at 1 mg/kg, iv; format: ADME, organism-based; design: dose 1 mg/kg, route intravenous; details: in vivo, read-out: Vdss
How it was run: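 Sprague-Dawley rats received a single bolus of 1 mg/kg by i.v. or by oral route. Plasma PK parameters were derived from the plasma concentration profile.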

Cytochrome P450 2C9 = Cytochrome P450 2C9 (Homo sapiens, UniProt P11712); test: Inhibition of CYP2C9; format: ADME
How it was run: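 Reversible inhibition of CYP isozymes in human liver microsomes, each isozyme with a single probe substrate. CYP3A4 tested with both testosterone and midazolam. IC50 determined.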

[9] = biological target: B1 bradykinin receptor (Homo sapiens) (UniProt P46663); test: Inhibition of human bradykinin B1 receptor at 10 uM by radioligand displacement assay
How it was run: (§2)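 LeadProfilingScreen panel of 68 in vitro enzyme and receptor assays. Compound tested at 10 μM in duplicate.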

[10] = biological target: L-type calcium channel, benzothiazepine site (Rattus norvegicus, UniProt P22002+P27732+Q02485); test: Inhibition of rat calcium channel L-type, benzothiazepine site at 10 uM by radioligand displacement assay
How it was run: (§3)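 Single concentration of 10 μM, tested in duplicate as part of a contracted panel of 68 in vitro enzyme and receptor assays. The panel covers common adverse CNS, cardiovascular, pulmonary and genotoxic targets.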

[11] = biological target: Endothelin receptor type B (Homo sapiens) (UniProt P24530); test: Inhibition of human endothelin ETB at 10 uM by radioligand displacement assay; how it was run: as §3
[12] = biological target: Epidermal growth factor receptor (Homo sapiens) (UniProt P00533); test: Inhibition of human epidermal growth factor receptor at 10 uM by radioligand displacement assay; how it was run: as §3
Rattus norvegicus [13] = species: Rattus norvegicus; test: Inhibition of rat GABAA receptor flunitrazepam site at 10 uM by radioligand displacement assay; how it was run: as §3
Rattus norvegicus [14] = species: Rattus norvegicus; test: Inhibition of rat GABAA receptor muscimol site at 10 uM by radioligand displacement assay; how it was run: as §3
[15] = biological target: Glucocorticoid receptor (Homo sapiens) (UniProt P04150); test: Inhibition of human glucocorticoid receptor at 10 uM by radioligand displacement assay; how it was run: as §3
[16] = biological target: Histamine H3 receptor (Homo sapiens) (UniProt Q9Y5N1); test: Inhibition of human histamine H3 receptor at 10 uM by radioligand displacement assay; how it was run: as §3
[17] = biological target: Muscarinic acetylcholine receptor M1 (Homo sapiens) (UniProt P11229); test: Inhibition of human muscarinic M1 receptor at 10 uM by radioligand displacement assay; how it was run: as §3
[18] = biological target: Muscarinic acetylcholine receptor M2 (Homo sapiens) (UniProt P08172); test: Inhibition of human muscarinic M2 receptor at 10 uM by radioligand displacement assay; how it was run: as §3
[19] = biological target: Neuropeptide Y receptor type 2 (Homo sapiens) (UniProt P49146); test: Inhibition of human Neuropeptide Y Y2 receptor at 10 uM by radioligand displacement assay
How it was run: (§4)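 Single concentration of 10 μM, tested in duplicate in a contract panel of 68 in vitro enzyme and receptor binding assays covering common adverse CNS, cardiovascular, pulmonary and genotoxic targets.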

Homo sapiens = species: Homo sapiens; test: Inhibition of human nicotinic acetylcholine receptor bungarotoxin binding site at 10 uM by radioligand displacement assay; how it was run: as §4
[20] = biological target: Prostaglandin E2 receptor EP4 subtype (Homo sapiens) (UniProt P35408); test: Inhibition of human prostanoid receptor EP4 at 10 uM by radioligand displacement assay; how it was run: as §3
Rattus norvegicus [21] = species: Rattus norvegicus; test: Inhibition of rat Rolipram binding site at 10 uM by radioligand displacement assay; how it was run: as §3
[22] = biological target: 5-hydroxytryptamine receptor 1A (Homo sapiens) (UniProt P08908); test: Inhibition of human 5HT1A receptor at 10 uM by radioligand displacement assay; how it was run: as §2
[23] = biological target: 5-hydroxytryptamine receptor 3A (Homo sapiens) (UniProt P46098); test: Inhibition of human 5HT3A receptor at 10 uM by radioligand displacement assay; how it was run: as §2
Rattus norvegicus [24] = species: Rattus norvegicus; test: Inhibition of rat sodium channel site 2 at 10 uM by radioligand displacement assay; how it was run: as §3
Rattus norvegicus [25] = species: Rattus norvegicus; test: Inhibition of rat GABA transporter at 10 uM by radioligand displacement assay; how it was run: as §3
[26] = biological target: Sodium-dependent noradrenaline transporter (Homo sapiens) (UniProt P23975); test: Inhibition of human norepinephrine transporter at 10 uM by radioligand displacement assay; how it was run: as §3
[27] = biological target: Sodium-dependent serotonin transporter (Homo sapiens) (UniProt P31645); test: Inhibition of human serotonin transporter at 10 uM by radioligand displacement assay; how it was run: as §3
Mus musculus = test: Neuroprotective activity in SOD1 G93A mutant B6SJL mouse ALS model assessed as life extension at 20 mg/kg administered qd for 1 week (reference value: 125.7 +/- 4.9 days); format: functional
[28] = tested on: Superoxide dismutase [Cu-Zn] (Homo sapiens), P00441 [G94A]; test: Inhibition of SOD1 G93A mutant aggregation-induced cytotoxicity in human HEK293 cells by cytotoxicity protection assay; format: cell-based

Superoxide dismutase [Cu-Zn] (Homo sapiens), P00441 [G94A], sequence (P00441 whole entry G94A, the tested form may be a part): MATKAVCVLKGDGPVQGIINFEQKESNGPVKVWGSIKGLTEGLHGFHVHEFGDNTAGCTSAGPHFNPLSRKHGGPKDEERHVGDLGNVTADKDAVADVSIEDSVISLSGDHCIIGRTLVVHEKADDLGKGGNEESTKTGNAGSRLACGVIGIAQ
5-hydroxytryptamine receptor 3A (Homo sapiens), sequence (P46098 whole entry): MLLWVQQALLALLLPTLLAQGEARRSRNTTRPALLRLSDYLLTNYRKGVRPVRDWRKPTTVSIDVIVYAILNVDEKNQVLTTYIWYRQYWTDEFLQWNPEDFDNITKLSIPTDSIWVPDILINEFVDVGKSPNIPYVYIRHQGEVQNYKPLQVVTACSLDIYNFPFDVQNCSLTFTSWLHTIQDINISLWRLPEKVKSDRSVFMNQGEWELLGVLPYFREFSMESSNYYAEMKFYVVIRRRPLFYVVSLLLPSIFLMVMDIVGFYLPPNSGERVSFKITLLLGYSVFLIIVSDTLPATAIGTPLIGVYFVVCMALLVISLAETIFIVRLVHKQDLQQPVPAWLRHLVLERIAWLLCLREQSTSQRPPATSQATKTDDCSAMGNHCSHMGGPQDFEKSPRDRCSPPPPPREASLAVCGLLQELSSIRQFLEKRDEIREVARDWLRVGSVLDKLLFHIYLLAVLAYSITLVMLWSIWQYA
Glucocorticoid receptor (Homo sapiens), sequence (P04150 whole entry): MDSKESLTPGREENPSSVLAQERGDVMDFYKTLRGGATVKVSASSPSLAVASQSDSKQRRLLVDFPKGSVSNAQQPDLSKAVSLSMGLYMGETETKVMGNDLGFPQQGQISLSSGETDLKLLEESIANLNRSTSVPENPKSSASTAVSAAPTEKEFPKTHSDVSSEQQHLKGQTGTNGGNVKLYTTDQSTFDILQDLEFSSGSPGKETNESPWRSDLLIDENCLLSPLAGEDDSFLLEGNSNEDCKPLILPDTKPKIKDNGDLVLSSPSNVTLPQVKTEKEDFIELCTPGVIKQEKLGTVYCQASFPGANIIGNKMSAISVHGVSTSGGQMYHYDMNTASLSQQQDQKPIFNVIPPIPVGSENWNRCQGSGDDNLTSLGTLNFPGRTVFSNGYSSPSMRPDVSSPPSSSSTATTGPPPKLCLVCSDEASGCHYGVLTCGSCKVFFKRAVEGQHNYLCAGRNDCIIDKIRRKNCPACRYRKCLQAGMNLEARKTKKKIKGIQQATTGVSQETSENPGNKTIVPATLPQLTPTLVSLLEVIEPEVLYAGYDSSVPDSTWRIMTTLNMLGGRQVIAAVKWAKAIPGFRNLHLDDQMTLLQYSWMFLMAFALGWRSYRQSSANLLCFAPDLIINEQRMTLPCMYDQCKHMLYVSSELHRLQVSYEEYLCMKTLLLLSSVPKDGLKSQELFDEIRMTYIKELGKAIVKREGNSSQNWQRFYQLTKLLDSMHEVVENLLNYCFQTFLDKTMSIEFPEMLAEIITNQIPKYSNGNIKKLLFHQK
Muscarinic acetylcholine receptor M2 (Homo sapiens), sequence (P08172 whole entry): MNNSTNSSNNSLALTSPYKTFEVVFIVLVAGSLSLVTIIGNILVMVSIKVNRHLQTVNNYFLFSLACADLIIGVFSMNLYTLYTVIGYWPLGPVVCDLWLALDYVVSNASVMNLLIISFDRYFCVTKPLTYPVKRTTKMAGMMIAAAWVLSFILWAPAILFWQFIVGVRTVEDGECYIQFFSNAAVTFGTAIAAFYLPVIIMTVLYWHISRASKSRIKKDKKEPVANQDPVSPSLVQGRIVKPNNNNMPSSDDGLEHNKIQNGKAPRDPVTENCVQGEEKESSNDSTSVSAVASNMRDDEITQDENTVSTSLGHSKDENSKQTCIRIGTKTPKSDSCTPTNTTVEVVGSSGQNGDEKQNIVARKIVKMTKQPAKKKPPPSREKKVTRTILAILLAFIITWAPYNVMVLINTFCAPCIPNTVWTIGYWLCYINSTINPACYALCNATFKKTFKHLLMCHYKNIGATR
Muscarinic acetylcholine receptor M1 (Homo sapiens), sequence (P11229 whole entry): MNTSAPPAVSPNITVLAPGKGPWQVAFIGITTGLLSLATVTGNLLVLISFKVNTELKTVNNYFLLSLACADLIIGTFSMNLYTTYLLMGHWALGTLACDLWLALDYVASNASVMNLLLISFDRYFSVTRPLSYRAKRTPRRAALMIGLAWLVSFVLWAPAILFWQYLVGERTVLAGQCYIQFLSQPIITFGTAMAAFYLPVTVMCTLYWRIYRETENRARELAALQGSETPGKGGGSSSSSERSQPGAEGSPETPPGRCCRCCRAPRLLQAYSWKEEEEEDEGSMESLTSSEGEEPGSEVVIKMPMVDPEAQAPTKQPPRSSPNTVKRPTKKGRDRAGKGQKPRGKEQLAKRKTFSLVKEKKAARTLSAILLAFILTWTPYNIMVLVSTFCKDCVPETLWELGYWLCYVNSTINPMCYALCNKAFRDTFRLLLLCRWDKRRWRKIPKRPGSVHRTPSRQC
Sodium-dependent serotonin transporter (Homo sapiens), sequence (P31645 whole entry, looked up): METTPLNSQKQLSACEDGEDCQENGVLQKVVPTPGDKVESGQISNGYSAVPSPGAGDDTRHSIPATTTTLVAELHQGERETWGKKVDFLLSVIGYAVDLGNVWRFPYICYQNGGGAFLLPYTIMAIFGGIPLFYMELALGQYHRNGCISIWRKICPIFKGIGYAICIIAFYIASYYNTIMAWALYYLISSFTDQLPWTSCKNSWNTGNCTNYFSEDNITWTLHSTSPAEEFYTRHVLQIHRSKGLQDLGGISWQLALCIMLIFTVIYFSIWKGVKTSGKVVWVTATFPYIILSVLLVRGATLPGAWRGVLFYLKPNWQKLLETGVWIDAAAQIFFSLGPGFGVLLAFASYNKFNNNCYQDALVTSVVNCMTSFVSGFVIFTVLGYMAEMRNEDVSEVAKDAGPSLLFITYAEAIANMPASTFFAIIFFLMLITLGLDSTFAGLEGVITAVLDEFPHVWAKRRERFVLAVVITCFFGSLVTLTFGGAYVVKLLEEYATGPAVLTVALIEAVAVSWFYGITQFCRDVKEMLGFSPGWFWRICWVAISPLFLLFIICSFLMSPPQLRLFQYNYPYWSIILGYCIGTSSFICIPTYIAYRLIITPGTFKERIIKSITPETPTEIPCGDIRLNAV
B1 bradykinin receptor (Homo sapiens), sequence (P46663 whole entry): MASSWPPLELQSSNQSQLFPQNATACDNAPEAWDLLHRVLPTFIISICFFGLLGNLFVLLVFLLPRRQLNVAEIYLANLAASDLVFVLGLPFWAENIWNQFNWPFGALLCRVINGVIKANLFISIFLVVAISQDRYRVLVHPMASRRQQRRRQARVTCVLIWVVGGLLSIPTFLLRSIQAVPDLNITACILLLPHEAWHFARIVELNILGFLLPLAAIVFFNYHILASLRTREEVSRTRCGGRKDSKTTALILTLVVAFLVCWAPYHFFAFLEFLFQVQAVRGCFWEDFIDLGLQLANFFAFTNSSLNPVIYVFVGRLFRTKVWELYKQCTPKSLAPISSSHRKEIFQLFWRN
Epidermal growth factor receptor (Homo sapiens), sequence (P00533 whole entry): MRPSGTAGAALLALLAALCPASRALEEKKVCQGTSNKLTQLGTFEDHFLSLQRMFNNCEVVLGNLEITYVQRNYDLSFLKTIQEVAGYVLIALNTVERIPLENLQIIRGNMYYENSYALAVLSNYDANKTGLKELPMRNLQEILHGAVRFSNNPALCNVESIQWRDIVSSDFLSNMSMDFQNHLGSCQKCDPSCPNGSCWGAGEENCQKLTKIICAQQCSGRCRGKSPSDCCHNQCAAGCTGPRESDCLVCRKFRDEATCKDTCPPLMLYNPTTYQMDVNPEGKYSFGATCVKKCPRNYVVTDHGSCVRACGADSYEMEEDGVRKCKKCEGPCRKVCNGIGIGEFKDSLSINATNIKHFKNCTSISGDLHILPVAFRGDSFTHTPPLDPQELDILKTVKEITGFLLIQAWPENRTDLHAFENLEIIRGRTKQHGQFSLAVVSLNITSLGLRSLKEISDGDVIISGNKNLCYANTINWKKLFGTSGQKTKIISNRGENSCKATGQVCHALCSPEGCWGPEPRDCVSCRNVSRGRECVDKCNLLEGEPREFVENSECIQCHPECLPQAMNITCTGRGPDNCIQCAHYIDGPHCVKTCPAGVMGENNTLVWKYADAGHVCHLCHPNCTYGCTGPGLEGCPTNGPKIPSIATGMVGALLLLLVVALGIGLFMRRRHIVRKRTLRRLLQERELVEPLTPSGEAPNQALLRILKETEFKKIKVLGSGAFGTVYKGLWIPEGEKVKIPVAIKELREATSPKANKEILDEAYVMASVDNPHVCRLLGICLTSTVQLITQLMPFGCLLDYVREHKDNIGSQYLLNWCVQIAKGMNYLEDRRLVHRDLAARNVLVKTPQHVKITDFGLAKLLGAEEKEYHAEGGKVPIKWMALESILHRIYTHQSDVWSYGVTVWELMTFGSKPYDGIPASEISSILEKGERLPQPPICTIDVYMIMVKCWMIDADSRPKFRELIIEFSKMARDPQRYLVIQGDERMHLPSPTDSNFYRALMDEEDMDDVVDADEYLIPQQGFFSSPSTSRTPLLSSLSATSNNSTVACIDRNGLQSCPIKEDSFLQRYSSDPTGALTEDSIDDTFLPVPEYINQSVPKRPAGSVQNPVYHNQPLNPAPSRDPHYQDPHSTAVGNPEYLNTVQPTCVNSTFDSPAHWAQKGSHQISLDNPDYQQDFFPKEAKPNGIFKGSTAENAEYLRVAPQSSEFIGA
Neuropeptide Y receptor type 2 (Homo sapiens), sequence (P49146 whole entry): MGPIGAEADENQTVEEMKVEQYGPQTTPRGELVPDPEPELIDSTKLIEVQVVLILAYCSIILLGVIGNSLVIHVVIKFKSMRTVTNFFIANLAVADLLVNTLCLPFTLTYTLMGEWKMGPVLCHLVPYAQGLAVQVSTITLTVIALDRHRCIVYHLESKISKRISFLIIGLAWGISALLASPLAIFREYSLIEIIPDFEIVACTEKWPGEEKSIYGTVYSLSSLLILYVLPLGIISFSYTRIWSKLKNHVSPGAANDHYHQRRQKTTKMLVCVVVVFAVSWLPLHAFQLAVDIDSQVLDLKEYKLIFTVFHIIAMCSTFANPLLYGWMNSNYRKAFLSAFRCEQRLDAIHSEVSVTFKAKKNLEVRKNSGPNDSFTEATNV

Structure (SMILES): O=c1cc(COc2cc(Cl)cc(Cl)c2)[nH][nH]1
- Activity [1]: 100%
- t1/2 [2]: 0.6 h
- Papp (Caco-2): 141 nm/s
- concentration at 6 h [3]: 347 µM
- AUC(0-t) [4]: 0.042 µg·h/mL
- AUC/dose (Rattus norvegicus [5]): 184 ng·h/mL/mg/kg
- AUC/dose (Rattus norvegicus [6]): 50 ng·h/mL/mg/kg
- half-life [7]: 3.6 h
- Vd [8]: 5.7 L/kg
- IC50 (Cytochrome P450 2C9): > 50 µM
- inhibition [9]: 5%
- inhibition at 10 µM [10]: -2%
- inhibition [11]: 0%
- inhibition [12]: 5%
- inhibition (Rattus norvegicus [13]): 12%
- inhibition (Rattus norvegicus [14]): 1%
- inhibition [15]: 4%
- inhibition [16]: 15%
- inhibition [17]: 2%
- inhibition [18]: -2%
- inhibition [19]: 6%
- inhibition (Homo sapiens): 6%
- inhibition [20]: -8%
- inhibition (Rattus norvegicus [21]): -2%
- inhibition [22]: -6%
- inhibition [23]: 7%
- inhibition (Rattus norvegicus [24]): 4%
- inhibition (Rattus norvegicus [25]): -4%
- inhibition [26]: -10%
- inhibition [27]: -6%
- Survival (Mus musculus): 142.5 days
- inhibition [28]: Active
